This is an account of results in PMC10447992 (Heliyon, 2023).

Series [1] in a line: MTT cytotoxicity assay, WISH cell line. Type of series: cell-based. The following applies: human, WISH cells (human amnion). In a few lines: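 WISH cells (ATCC via VACSERA) grown in RPMI-1640 with 10% fetal bovine serum at 37 °C, 5% CO2. Seeded at 1.0 × 10^4 cells/well for 48 h, then treated 24 h with a range of concentrations. MTT (5 mg/mL stock) added for 4 h, formazan dissolved in DMSO, A570 read. Viability given as % of untreated cells. IC50 in μg/mL is the concentration giving 50% inhibition versus untreated cells. Doxorubicin reference.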
A general note: Tetrazolium dyes change colour on reduction, which living cells bring about.

A short description of series [2]: Antioxidant activity screening by ABTS method. The conditions noted are these: ABTS radical scavenging, 6 min incubation, absorbance at 734 nm. In a few lines: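 ABTS radical made from 7 mM ABTS plus 140 mM […], left in the dark at room temperature for 16 h, then diluted 1:44 (v/v) in water. Equal volumes of radical solution and sample mixed in microplate and held 6 min at room temperature. Absorbance read at 734 nm against 100% methanol. Percent inhibition calculated by formula; L-ascorbic acid as reference.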

Molecules are shown by their SMILES.

Consider `COc1cccc2c1C(=O)c1c(O)c3c(c(O)c1C2=O)C[C@@](O)(C(=O)CO)C[C@@H]3O[C@H]1C[C@H](N)[C@H](O)[C@H](C)O1` [DOX, doxorubicin], for which the IC50 at 24 h in series [1] turned out to be 3.18 ± 0.2 µM.

On to `O=C1O[C@H]([C@@H](O)CO)C(O)=C1O` [L-Ascorbic acid], for which the “ABTS Inhibition %” value in series [2] amounted to 88.8%.

For orientation: IC50 means the concentration needed to halve the response being measured.
